Most compounds without a hit are left out; they make up all but 2.3% or so of the library.
bCat nuc transl – beta-catenin nuclear translocation modulation; HeLa beta-catenin nuclear translocation, immunofluorescence imaging; nuclear translocation activity, % at 5 µM; actives 0.3% (n = 190,000);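 active = nuclear translocation activity above 50% at 5 µM, with a well cell count of 50 or more; inconclusive = wells under 50 cells across six images, flagged as toxic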;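 also: per-cell ratio of nuclear to cytoplasmic median beta-catenin stain intensity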
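Technique: fluorescence imaging of beta-catenin antibody stain plus DAPI / Material: human HeLa cell line / Incubation: compound treatment 24 h, 37°C, 5% CO2 / Read-out basis: % activation of per-cell nuclear versus cytoplasmic median beta-catenin signal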
MT stabilize HCS – microtubule stabilization, imaging screen; HeLa tubulin immunostaining HCS, 24 h; share of cells brighter than vehicle mean+2SD; % tubulin-high responders, % at 10 µM; actives 0.83% (n = 200,000);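 active = plate Z-score above 3 for both tubulin-high and condensed-nucleus cell shares, with cell loss under 80%, at 10 µM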;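 also: anti alpha tubulin signal scored within the nucleus-defined area of each cell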
Dynein transport – dynein cargo transport inhibition. z-score, hits read low. AID 1381. actives 0.47% (n = 220,000). 3617.4 mouse cells, GR-EGFP nuclear translocation imaging; test concentration mostly 20 µM; stimulated with dexamethasone, 1 µM; hits give low values;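 active = plate z-score of nuclear minus cytoplasmic receptor signal below a set negative limit, without overly bright fluorescence or cell loss, cut at about -3.5 in these data, passing the limit was not always enough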;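 also: z-score of nuclear minus cytoplasmic ring GR-EGFP intensity difference per well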
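Also added: dexamethasone, 1.0 µM final. Medium: tet-free, stripped-serum medium. Detection: fixed, Hoechst-stained cells imaged at 10x for EGFP. Read-out: nuclear-to-cytoplasmic GR-EGFP distribution per well. Times: induction 48 h, compound 1 h, agonist 30 min.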
Autophagy HCS – alters autophagy in cells; calls only at 10 µM (by protocol); MEF GFP-LC3 puncta imaging; test concentration mostly 10 µM; actives 0.98% (n = 190,000); AID 463193;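 active = percentage of spot-positive cells more than 3 SD above its plate mean, without a fluorescence outlier flag or 80% toxicity; inconclusive = no clear call, values can overlap the other calls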
Insulin prom up – MIN6 insulin promoter up-regulation. actives 0.3% (n = 190,000). MIN6 insulin promoter-GFP reporter, high-content imaging; hits give high values. AID 1625. z-score at 5 µM;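 active = z-score above 3 at 5 µM with at least 500 cells counted in the well; inconclusive = wells under 500 cells, flagged as cytotoxic or low count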
Dynein inh conf – dynein cargo transport inhibition, confirmation | actives 69% (n = 1,000) | AID 463116 | shares compounds with Dynein transport | calls only at 20 µM | 3617.4 GR-EGFP nuclear translocation imaging, dexamethasone-induced;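 active = inhibition of receptor movement into the nucleus at or above a set limit in both runs, with normal cell brightness and cell count; inconclusive = limit reached in only one run, brightness and count normal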;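 also: dexamethasone at 1 µM final in well for 30 min; nuclear minus cytoplasmic GR-EGFP mean intensity difference in channel 2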
Of the large screens only hits and unclear results are named; the others gave an inactive call (follow-up assays come after a bar, where shown).

CCOc1ccc2noc3c2c1C(=O)c1ccccc1-3	Dynein transport -7.5 | Dynein inh conf active
COC(CNC(=O)c1ccc2c3c(onc13)-c1ccccc1C2=O)OC	Dynein transport -4.88 (no result: MT stabilize HCS, Autophagy HCS) | Dynein inh conf active
Cc1nc2ccccc2c2nc3ccccc3n12	none (no result: bCat nuc transl)
CCCSc1nc2c(cnn2-c2ccc(C)c(C)c2)c(=O)[nH]1	none (no result: bCat nuc transl)
CCN(CC)c1ccc(N=Cc2ccc([N+](=O)[O-])o2)cc1	Dynein transport -3.78 | Dynein inh conf inconclusive
Cn1cnc([N+](=O)[O-])c1S(=O)(=O)c1ccc(Cl)cc1	Dynein transport -4.22 (no result: bCat nuc transl) | Dynein inh conf active
CN(C)c1oc(-c2ccccc2[N+](=O)[O-])nc1C#N	Dynein transport -5.06 (no result: MT stabilize HCS, Autophagy HCS) | Dynein inh conf inactive
Cn1c(=O)c(NCCO)c2c3c(cccc31)C(=O)c1ccccc1-2	Dynein transport -6.9 (no result: bCat nuc transl, Insulin prom up) | Dynein inh conf active
CCC(=O)N(CCc1ccc(OC)c(OC)c1)Cc1cc2ccc(C)cc2n2nnnc12	none
Cc1ccc([N+](=O)[O-])c(OCCN2CCC(Cc3ccccc3)CC2)c1	none
Fc1ccc(CNc2nc(-c3ccco3)cc(C(F)(F)F)n2)cc1	Dynein transport -4.4 | Dynein inh conf inactive
COC(=O)CCC(=O)Nc1sc(C)c(C)c1C(N)=O	none
ClCc1nnc(-c2cc3c(s2)CCCC3)o1	Dynein transport -4.47 (no result: Insulin prom up) | Dynein inh conf inconclusive
Cc1ccc(-n2nnnc2C(Cl)c2nnnn2-c2ccc(C)cc2)cc1	Dynein transport -4.23 | Dynein inh conf active
CCSc1nnc(COc2ccccc2)n1CC	none (no result: MT stabilize HCS, Autophagy HCS)
Cc1ccc(-n2nnnc2-c2ccccc2)cc1	none
Cc1cccn2c(CNC3CCCc4ccccc43)c(C(=O)N3CCCCC3)nc12 (centres undefined)	none
Cc1cc(NN)nc2ccc(Cl)cc12	none
O=C(CCl)N(Cc1ccccc1)c1ccccc1	Dynein transport -5.28 (no result: Insulin prom up) | Dynein inh conf active
O=c1c2oc3ccccc3c2ncn1Cc1ccc(Cl)cc1	none
O=C(CCl)Nc1cccc(Oc2ccccc2)c1	Dynein transport -4.3 | Dynein inh conf active
CCCc1cc(NC(=O)CCl)n(-c2ccccc2)n1	Dynein transport -4 (no result: Insulin prom up) | Dynein inh conf active
CCCCC1OC2(C)OC(=N)C1(C#N)C(C#N)(C#N)C2c1ccccc1 (centres undefined)	Dynein transport -4.47 | Dynein inh conf active
CCCCN(C(=O)COc1ccc(C)cc1OC)c1c(N)n(CCC)c(=O)[nH]c1=O	none (no result: MT stabilize HCS, Autophagy HCS)
CCCCN(C)C1=CC2=CC(=C(C#N)C#N)CCC2CC1 (centres undefined)	Dynein transport -8.14, Autophagy HCS inconclusive (no result: Insulin prom up) | Dynein inh conf active
C=CCCC(=O)Nc1nc(C)c(-c2csc(Nc3ccc(Cl)cc3Cl)n2)s1	none
CCCCCCCCCCn1c2c(c(=N)c3c1CCC3)CCC2	Insulin prom up inconclusive
CCCCNc1c2c3c(cccc3n(C)c1=O)C(=O)c1ccccc1-2	MT stabilize HCS 27, Dynein transport -5.1 (no result: Insulin prom up) | Dynein inh conf active
CC1(C)COC(/C=C/c2ccc([N+](=O)[O-])cc2)=N1	MT stabilize HCS 17.6, Dynein transport -4.14, Insulin prom up inconclusive | Dynein inh conf active
Cc1ccc(-c2noc(N=O)c2NO)cc1	none (no result: MT stabilize HCS, Autophagy HCS)
CC(C)(C)C1CCc2sc(-c3nnc(CCl)o3)cc2C1 (centres undefined)	Dynein transport -4.19 | Dynein inh conf active
O=C(O)c1ccccc1C(=O)NCCc1c(C(=O)O)[nH]c2ccc(Cl)cc12	none (no result: MT stabilize HCS, Autophagy HCS)
COc1ccc(CC(=O)n2[nH]c(=O)cc(C)c2=O)cc1OC	Dynein transport -5.7 (no result: MT stabilize HCS, Autophagy HCS) | Dynein inh conf inconclusive
Cc1ccccc1NC(=O)C(Cl)=C(Cl)Cl	Dynein transport -3.79 | Dynein inh conf active
Cc1cccc(N(Cc2ccccc2)C(=O)CCl)c1	Dynein transport -5.68, Autophagy HCS inconclusive | Dynein inh conf active
O=C(CSc1cccc[n+]1[O-])c1cc(Cl)ccc1Cl	none
CC(=O)Cn1ncc(Br)c(Br)c1=O	Dynein transport -4.59, Autophagy HCS active (no result: Insulin prom up) | Dynein inh conf active
CCn1nc([N+](=O)[O-])c(C(C#N)c2nc3cc(C(F)(F)F)ccc3s2)c(Cl)c1=O (centres undefined)	Dynein transport -4.4 | Dynein inh conf active
N#CC(C#N)=C1C=C2C=C(N3CCCCC3)CCC2CC1 (centres undefined)	Dynein transport -7.32, Autophagy HCS inconclusive (no result: Insulin prom up) | Dynein inh conf active
CCCCC(=O)Nc1nc(C)c(-c2csc(Nc3ccccc3OC)n2)s1	none
Cc1ccc(F)c([C@H]2C3C=CCC(c4ccccc4)C3C(=O)N2Cc2ccccc2)c1 (some centres undefined)	none (no result: MT stabilize HCS, Autophagy HCS, Insulin prom up)
COC(=O)c1ccc(C(=O)OC)c(-n2c(=O)c3ccccc3c3ccccc3c2=O)c1	Dynein transport -5.06 | Dynein inh conf active
O=C(COc1ccc(Cl)cc1Cl)NCc1ccco1	none
Cc1ccccc1S(=O)(=O)N(CC(O)CN1C(=O)NC(C)(C)C1=O)c1ccccc1 (centres undefined)	none (no result: MT stabilize HCS, Autophagy HCS)
CCCNC(=O)Cn1c(=O)/c(=C\c2ccc(-c3ccc([N+](=O)[O-])cc3)o2)s/c1=C\C(=O)C(C)(C)C	Autophagy HCS inconclusive (no result: Insulin prom up) | Dynein inh conf active
Cc1ccc(NC(=O)c2sc3nc(CCl)[nH]c(=O)c3c2C)c(C)c1	none
O=C(c1ccccc1)c1ccccc1N1C(=O)C=CC1=O	Dynein transport -4.41 (no result: MT stabilize HCS, Autophagy HCS) | Dynein inh conf active
COc1ccc(C(=O)Nc2ccc(N3CCN(C(=O)c4ccccc4)CC3)cc2)cc1[N+](=O)[O-]	none
Cc1ccc(SC(=O)c2c([N+](=O)[O-])c(C)nn2C)cc1	Dynein transport -4.2 (no result: MT stabilize HCS, Autophagy HCS, Insulin prom up) | Dynein inh conf active
CCOC(=O)C1CCCN(C(=O)CNS(=O)(=O)c2ccc(Br)s2)C1 (centres undefined)	none (no result: Insulin prom up)
CCN(CC)c1ccc(/C=C2/SC(=O)N(C(C)C)C2=O)o1	Autophagy HCS inconclusive (no result: Insulin prom up) | Dynein inh conf active
CCCCN1C(=O)/C(=C/C=C2\N(C)c3ccccc3C2(C)C)SC1=S	Autophagy HCS active (no result: Insulin prom up) | Dynein inh conf inactive
C/C(N)=C(/C#N)C(=O)CSc1nc2cc(Cl)ccc2s1	none
Cc1cc(NC(=O)CSc2nc3cc(C(=O)NCCCOC(C)C)ccc3c(=O)n2Cc2ccco2)no1	none
Nc1cccc(/C=C/c2ccncc2)c1	none (no result: MT stabilize HCS, Autophagy HCS)
CCC(=O)N(Cc1ccco1)c1nc(-c2ccc(OC)cc2)cs1	none (no result: Insulin prom up)
Cc1c(C(=O)O)c(C(=O)O)c2n1CCS2	none (no result: MT stabilize HCS, Autophagy HCS)
O=C(/C=C/c1cccc([N+](=O)[O-])c1)Nc1ccc(NC(=O)c2cccs2)cc1	none
O=C(OCn1ncc(Br)c(Br)c1=O)c1c(F)cccc1F	Dynein transport -4.76, Autophagy HCS active, Insulin prom up inconclusive | Dynein inh conf active
O=C(c1cccnc1)N(Cc1ccccc1)c1ccccc1	none
O=S(=O)(/C(=C/c1ccc(C(F)(F)F)cc1)c1nc2ccccc2[nH]1)c1ccccc1	Insulin prom up inconclusive
Cc1ccc(Cn2c(-n3nc(C)cc3C)nc3c2c(=O)[nH]c(=O)n3C)cc1	none
